# Experimental data from ChEMBL document CHEMBL4196009, “Novel vitexin-inspired scaffold against leukemia” (Eur J Med Chem, 2018).
# The source made the active and inactive calls. No cut-off for these calls is given here.
# Columns and labels:
# [1] = test system: KOPN-8; assay: Induction of apoptosis in human KOPN8 cells assessed as upregulation of cleaved PARP level at 0.5 uM pre-treated with NAC for 1 hr and measured after 3 to 24 hrs by Western blot analysis; type: functional, cell-based
# Method in brief: (§1)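 KOPN-8 cells were exposed to compound for 3 h and 24 h, with or without N-acetylcysteine added to a parallel set as antioxidant. Lysates were analysed by Western blot for cleaved PARP, Mcl-1, Ser-2-phosphorylated RNAPII CTD, cMyc, total Rb and pRb. Signals were compared against controls for dose-dependent change.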
# [2] = test system: KOPN-8; assay: Effect on c-Myc expression in human KOPN8 cells at 0.5 uM pre-treated with NAC for 1 hr and measured after 24 hrs by Western blot analysis relative to control; type: functional
# [3] = test system: KOPN-8; assay: Induction of apoptosis in human KOPN8 cells assessed as upregulation of cleaved PARP level at 0.5 uM after 3 to 24 hrs by Western blot analysis; type: functional, cell-based; method in brief: as §1
# [4] = test system: UoC-B1; assay: Antiproliferative activity against human UOCB1 cells after 72 hrs by CelTiter-Glo assay; type: functional, cell-based; conditions: UoC-B1, 72 h
# [5] = test system: KOPN-8; assay: Effect on c-Myc expression in human KOPN8 cells at 0.5 uM after 3 hrs by Western blot analysis relative to control; type: functional
# [6] = target: T1, Retinoblastoma-associated protein (Homo sapiens) (UniProt P06400); assay: Inhibition of Rb phosphorylation in human KOPN8 cells assessed as ratio of phosphorylated Rb to total Rb levels at 0.5 uM after 24 hrs by Western blot analysis relative to control; type: cell-based; method in brief: as §1
# T1 sequence (whole entry): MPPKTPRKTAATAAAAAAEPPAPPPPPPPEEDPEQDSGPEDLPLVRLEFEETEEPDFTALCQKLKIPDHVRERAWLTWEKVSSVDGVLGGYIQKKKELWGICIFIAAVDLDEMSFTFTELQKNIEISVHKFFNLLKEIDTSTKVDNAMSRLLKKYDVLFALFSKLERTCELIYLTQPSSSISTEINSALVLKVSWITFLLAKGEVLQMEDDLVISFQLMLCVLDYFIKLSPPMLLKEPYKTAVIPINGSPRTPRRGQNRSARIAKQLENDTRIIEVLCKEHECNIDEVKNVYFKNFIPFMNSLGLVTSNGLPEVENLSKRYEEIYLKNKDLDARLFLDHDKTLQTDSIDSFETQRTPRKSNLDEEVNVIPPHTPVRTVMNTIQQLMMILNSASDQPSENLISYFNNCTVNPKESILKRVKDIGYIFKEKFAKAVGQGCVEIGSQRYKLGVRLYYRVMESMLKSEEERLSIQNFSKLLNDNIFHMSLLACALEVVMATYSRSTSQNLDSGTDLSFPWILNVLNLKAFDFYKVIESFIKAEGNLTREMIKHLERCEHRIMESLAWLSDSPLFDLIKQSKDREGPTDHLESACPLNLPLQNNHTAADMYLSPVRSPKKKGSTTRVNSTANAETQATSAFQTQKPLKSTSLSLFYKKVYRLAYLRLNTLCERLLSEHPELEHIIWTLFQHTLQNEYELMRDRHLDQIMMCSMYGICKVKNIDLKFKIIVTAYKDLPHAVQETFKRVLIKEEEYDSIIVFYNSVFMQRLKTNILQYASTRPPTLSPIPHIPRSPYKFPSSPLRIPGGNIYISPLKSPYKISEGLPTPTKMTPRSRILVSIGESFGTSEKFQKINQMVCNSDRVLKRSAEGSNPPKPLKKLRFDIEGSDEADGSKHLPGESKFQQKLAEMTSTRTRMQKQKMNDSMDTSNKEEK
# [7] = test system: MDA-MB-231; assay: Cell cycle arrest in human MDA-MB-231 cells assessed as accumulation at S phase at 5 uM after 24 hrs by propidium iodide staining-based flow cytometry (reference value: 20.15%); type: functional
# [8] = target: T1, Retinoblastoma-associated protein (Homo sapiens); assay: Inhibition of Rb phosphorylation in human KOPN8 cells assessed as ratio of phosphorylated Rb to total Rb levels at 0.5 uM pre-treated with NAC for 1 hr and measured after 24 hrs by Western blot analysis relative to control; type: cell-based
# Method in brief: (§2)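 KOPN-8 pre-B ALL cells were treated for 3 h and 24 h, with or without N-acetyl cysteine added to a parallel set of cells as an antioxidant/ROS quencher. Lysates were analysed by Western blot for phosphorylated Rb and total Rb. The same blots also probed PARP cleavage, Mcl-1, Ser-2-phosphorylated RNAPII CTD and cMyc.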
# [9] = test system: MDA-MB-231; assay: Cell cycle arrest in human MDA-MB-231 cells assessed as accumulation at G0/G1 phase at 5 uM after 24 hrs by propidium iodide staining-based flow cytometry (reference value: 70.47%); type: functional
# [10] = target: T1, Retinoblastoma-associated protein (Homo sapiens); assay: Inhibition of Rb phosphorylation in human KOPN8 cells assessed as ratio of phosphorylated Rb to total Rb levels at 0.5 uM after 3 hrs by Western blot analysis relative to control; type: cell-based; method in brief: as §2
# [11] = species: Homo sapiens; assay: Inhibition of RNA polymerase 2 C-terminal domain phosphorylation at Ser2 residue in human KOPN8 cells at 0.5 uM after 3 hrs by Western blot analysis relative to control; type: cell-based; method in brief: as §1
# [12] = test system: KOPN-8; assay: Induction of apoptosis in human KOPN8 cells assessed as effect on Mcl-1 level at 0.5 uM after 24 hrs by Western blot analysis relative to control; type: functional
# [13] = test system: KOPN-8; assay: Induction of apoptosis in human KOPN8 cells assessed as effect on Mcl-1 level at 0.5 uM pre-treated with NAC for 1 hr and measured after 24 hrs by Western blot analysis relative to control; type: functional
# [14] = test system: KOPN-8; assay: Antiproliferative activity against human KOPN8 cells after 72 hrs by CelTiter-Glo assay; type: functional, cell-based; conditions: KOPN-8, 72 h
# [15] = test system: SEM cells; assay: Antiproliferative activity against human SEM cells after 72 hrs by CelTiter-Glo assay; type: functional, cell-based
# [16] = test system: SUP-B15; assay: Antiproliferative activity against human SUP-B15 cells after 72 hrs by CelTiter-Glo assay; type: functional, cell-based; conditions: SUP-B15, 72 h
# [17] = test system: KOPN-8; assay: Induction of apoptosis in human KOPN8 cells assessed as effect on Mcl-1 level at 0.5 uM pre-treated with NAC for 1 hr and measured after 3 hrs by Western blot analysis relative to control; type: functional
# [18] = test system: BJ; assay: Antiproliferative activity against human BJ cells after 72 hrs by CelTiter-Glo assay; type: cell-based
# [19] = species: Homo sapiens; assay: Inhibition of RNA polymerase 2 C-terminal domain phosphorylation at Ser2 residue in human KOPN8 cells at 0.5 uM after 24 hrs by Western blot analysis; type: cell-based; method in brief: as §1
# [20] = species: Homo sapiens; assay: Inhibition of RNA polymerase 2 C-terminal domain phosphorylation at Ser2 residue in human KOPN8 cells at 0.5 uM pre-treated with NAC for 1 hr and measured after 3 hrs by Western blot analysis relative to control; type: cell-based; method in brief: as §1
# [21] = species: Homo sapiens; assay: Inhibition of RNA polymerase 2 C-terminal domain phosphorylation at Ser2 residue in human KOPN8 cells at 0.5 uM pre-treated with NAC for 1 hr and measured after 24 hrs by Western blot analysis relative to control; type: cell-based; method in brief: as §1
# [22] = test system: HepG2; assay: Antiproliferative activity against human HepG2 cells after 72 hrs by CelTiter-Glo assay; type: functional, cell-based; conditions: HepG2, 72 h
# [23] = test system: KOPN-8; assay: Induction of apoptosis in human KOPN8 cells assessed as effect on Mcl-1 level at 0.5 uM after 3 hrs by Western blot analysis relative to control; type: functional
# [24] = test system: KOPN-8; assay: Effect on c-Myc expression in human KOPN8 cells at 0.5 uM pre-treated with NAC for 1 hr and measured after 3 hrs by Western blot analysis relative to control; type: functional
# [25] = target: T1, Retinoblastoma-associated protein (Homo sapiens); assay: Inhibition of Rb phosphorylation in human KOPN8 cells assessed as ratio of phosphorylated Rb to total Rb levels at 0.5 uM pre-treated with NAC for 1 hr and measured after 3 hrs by Western blot analysis relative to control; type: cell-based; method in brief: as §2
# [26] = test system: KOPN-8; assay: Effect on c-Myc expression in human KOPN8 cells at 0.5 uM after 24 hrs by Western blot analysis relative to control; type: functional
# [27] = test system: MDA-MB-231; assay: Cell cycle arrest in human MDA-MB-231 cells assessed as accumulation at G2/M phase at 5 uM after 24 hrs by propidium iodide staining-based flow cytometry (reference value: 9.38%); type: functional
# [28] = test system: MDA-MB-231; assay: Cell cycle arrest in human MDA-MB-231 cells assessed as accumulation at S phase at 2.5 uM after 24 hrs by propidium iodide staining-based flow cytometry (reference value: 20.15%); type: functional
# [29] = test system: KOPN-8; assay: Cell cycle arrest in human KOPN8 cells assessed as accumulation at G0/G1 phase at 2 uM after 24 hrs by propidium iodide staining-based flow cytometry (reference value: 24.77%); type: functional
# [30] = test system: SUP-B15; assay: Induction of apoptosis in human SUP-B15 cells assessed as viable cells at 2 uM after 24 hrs by Annexin V-FITC/propidium iodide staining-based flow cytometry (reference value: 82.8%); type: functional; conditions: SUP-B15, 24 h, read-out: Activity
# [31] = test system: KOPN-8; assay: Induction of apoptosis in human KOPN8 cells assessed as necrotic cells at 2 uM after 24 hrs by Annexin V-FITC/propidium iodide staining-based flow cytometry (reference value: 0.2%); type: functional
# [32] = test system: SUP-B15; assay: Induction of apoptosis in human SUP-B15 cells assessed as late apoptotic cells at 2 uM after 24 hrs by Annexin V-FITC/propidium iodide staining-based flow cytometry (reference value: 2.2%); type: functional
# [33] = test system: SUP-B15; assay: Induction of apoptosis in human SUP-B15 cells assessed as early apoptotic cells at 2 uM after 24 hrs by Annexin V-FITC/propidium iodide staining-based flow cytometry (reference value: 0.1%); type: functional
# [34] = test system: KOPN-8; assay: Induction of apoptosis in human KOPN8 cells assessed as viable cells at 2 uM after 24 hrs by Annexin V-FITC/propidium iodide staining-based flow cytometry (reference value: 85.2%); type: functional; conditions: KOPN-8, 24 h, read-out: Activity
# [35] = test system: MDA-MB-231; assay: Cell cycle arrest in human MDA-MB-231 cells assessed as accumulation at G0/G1 phase at 2.5 uM after 24 hrs by propidium iodide staining-based flow cytometry (reference value: 70.47%); type: functional
# [36] = test system: MDA-MB-231; assay: Cell cycle arrest in human MDA-MB-231 cells assessed as accumulation at G2/M phase at 2.5 uM after 24 hrs by propidium iodide staining-based flow cytometry (reference value: 9.38%); type: functional
# [37] = test system: KOPN-8; assay: Cell cycle arrest in human KOPN8 cells assessed as accumulation at S phase at 2 uM after 24 hrs by propidium iodide staining-based flow cytometry (reference value: 66.56%); type: functional
# [38] = test system: KOPN-8; assay: Induction of apoptosis in human KOPN8 cells assessed as early apoptotic cells at 2 uM after 24 hrs by Annexin V-FITC/propidium iodide staining-based flow cytometry (reference value: 0.1%); type: functional
# [39] = test system: SUP-B15; assay: Induction of apoptosis in human SUP-B15 cells assessed as necrotic cells at 2 uM after 24 hrs by Annexin V-FITC/propidium iodide staining-based flow cytometry (reference value: 9.2%); type: functional
# [40] = test system: KOPN-8; assay: Induction of apoptosis in human KOPN8 cells assessed as late apoptotic cells at 2 uM after 24 hrs by Annexin V-FITC/propidium iodide staining-based flow cytometry (reference value: 9.5%); type: functional
# [41] = test system: KOPN-8; assay: Cell cycle arrest in human KOPN8 cells assessed as accumulation at G2/M phase at 2 uM after 24 hrs by propidium iodide staining-based flow cytometry (reference value: 9.67%); type: functional
structure (smiles),measurement,setting,value
CN1CC[C@H](c2c(O)cc(O)c3c(=O)cc(-c4ccccc4Cl)oc23)[C@H](O)C1 [ALVOCIDIB],Activity,[1],Active
same,fold change (FC),[2],0
same,Activity,[3],Active
same,EC50,[4],208 nM
same,fold change (FC),[5],0.2
same,fold change (FC),[6],1
same,Activity,[7],17.5%
same,fold change (FC),[8],1.1
same,Activity,[9],66.03%
same,fold change (FC),[10],0.9
same,fold change (FC),[11],0.4
same,fold change (FC),[12],0
same,fold change (FC),[13],0
same,EC50,[14],193 nM
same,EC50,[15],204 nM
same,EC50,[16],> 86200 nM
same,fold change (FC),[17],0.2
same,EC50,[18],> 86200 nM
same,fold change (FC),[19],0
same,fold change (FC),[20],0.6
same,fold change (FC),[21],0
same,EC50,[22],146 nM
same,fold change (FC),[23],0.2
same,fold change (FC),[24],0.2
same,fold change (FC),[25],1.1
same,fold change (FC),[26],0
same,Activity,[27],16.47%
CN[C@@H]1C[C@H]2O[C@@](C)([C@@H]1OC)n1c3ccccc3c3c4c(c5c6ccccc6n2c5c31)C(=O)NC4 [STAUROSPORINE],Activity,[28],42.21%
same,Activity,[29],49.55%
same,viability at 2 µM,[30],9.8%
same,Activity,[31],0.1%
same,Activity,[32],44.2%
same,Activity,[33],0.2%
same,viability at 2 µM,[34],0.3%
same,Activity,[35],50.99%
same,Activity,[36],6.8%
same,Activity,[37],30.37%
same,Activity,[38],0.2%
same,Activity,[39],39.4%
same,Activity,[40],74.4%
same,Activity,[41],20.08%
